Assay outcomes: PubChem BioAssay, several laboratories
An excerpt weighted towards active compounds, which were near 2.3% of everything screened.
KLF5 inhibitor: KLF5 expression inhibitors, primary screen, DLD-1 cells, luminescence; DLD-1 KLF5 promoter-luciferase reporter; inhibition, % at 5 µM; 290,000 tested, 0.23% active;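 active means inhibition above a per-plate limit of that plate's mean compound inhibition plus 3 SD, cut at about 60% in these data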;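 further: 0% = DMSO wells and 100% = LY294002 at 200 µM; higher means less KLF5 promoter-driven luciferase light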
Beta cell apopt: inhibitors of cytokine-induced beta cell apoptosis, primary screen, luminescence; INS-1E cytokine-induced death, ATP luminescence, 48 h; percent of positive-control rescue, neutral wells zero; protection from apoptosis, % (concentration not given with the values); 300,000 tested, 0.8% active;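 active means Every replicate reaches about 75%, or at least half do and their mean reaches it too, limit read from the data; inconclusive means At least half of replicates reach the limit but their mean does not; inactive means Under half of replicates reach the limit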;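 further: 0% = cytokine-treated negative control wells and 100% = positive control rescue; higher means more ATP so stronger rescue from cytokine killing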
HIF act: HIF pathway transcriptional activators, primary screen, cell-based, U2OS HRE-luciferase, luminescence. activation, % at 7.5 µM (by protocol). U2OS HRE-luciferase reporter; normalized: DMSO 0%, desferrioxamine 100%. AID 1910, 2009. 300,000 tested, 0.32% active;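 active means mean activation of at least 10% of the iron chelator positive control signal, with at least half of replicates also reaching 10%; inconclusive means mean and replicate majority disagree about reaching 10%; inactive means mean and most replicates under 10%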
T cruzi inh: inhibitors of intracellular T. cruzi growth, primary screen, luminescence, NIH3T3 host cells | 300,000 tested, 1.4% active | AID 1885, 2009 | T. cruzi beta-gal in NIH3T3, 90 h | inhibition, % (concentration not given with the values);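 active means mean inhibition across valid replicates above about 55%, limit read from the data; inconclusive means mean below that limit but half or more replicates reach it; inactive means mean below it, under half of replicates reach it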;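 further: signal also drops with host cell toxicity which is not excluded here; 0% = plate median of DMSO wells and 100% = zero luminescence signal; higher percent means less beta-gal luminescence so fewer parasites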
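assay system = mouse NIH/3T3 fibroblasts infected with β-gal-expressing T. cruzi Tulahuen C4 | input = 5,000 NIH/3T3 host cells per well | buffer or medium = DMEM plus 2% FBS | timing = 3 h host attachment, then at least 90 h co-culture | measured by = GalScreen luminescence, 60 min | evaluation = luminescence reflecting intracellular parasite burden, expressed as percent inhibition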
Bfl-1 A1 inh: caspase 3/7 activation in MEF A1-2A-BIM cells, primary screen, A1 inhibitor project, cell-based, luminescence, HTS | 330,000 tested, 0.066% active | Caspase-Glo 3/7 luminescence, 3 h; percent of clofoctol response, vehicle zero | caspase activation, % (no concentration beside the values);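 active means over half of replicate activation scores above 10%, or exactly half above 10 with the replicate mean above 10; inconclusive means replicate mean below 10 yet half the replicates above 10; inactive means over half of replicates below 10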
Active calls of the source: *; ? = inconclusive; / = no result given.

SMILES | KLF5 inhibitor | Beta cell apopt | HIF act | T cruzi inh | Bfl-1 A1 inh
COc1ccc(C2(C)NC(=O)N(CC(=O)NC(C)c3ccc(CC(C)C)cc3)C2=O)cc1 (centres undefined) | 25.2 | -0.4 | 0.1 | -5.4 | -1.0
CC(C)Oc1cccc(C(=O)C2CCCN(Cc3ccc(Oc4ncccn4)cc3)C2)c1 (centres undefined) | -12.1 | -3.3 | -0.5 | 66.5* | 0.9
CC(=O)c1c(C)[nH]c(C(=O)OCC(=O)N2CCc3ccccc3C2)c1C | / | 0.0 | / | / | 0.3
CCOc1ccccc1NC(=O)c1nc(S(=O)(=O)Cc2cccc(C)c2)ncc1Cl | 27.9 | 96.0* | -1.6 | 28.4 | 3.5
Cc1cc(=O)[nH]c(N=N/C(=N/Nc2ccccc2C)c2ccccc2)n1 | -27.7 | 93.2* | 1.6 | 40.3 | 1.2
N#Cc1cccnc1N1CCN(C(=O)c2cccs2)CC1 | -9.5 | 5.6 | 0.8 | -0.6 | 0.3
CC(C)CN(C(=O)c1cccc(S(=O)(=O)N2CCN(Cc3ccccc3)CC2)c1)C1CCS(=O)(=O)C1 (centres undefined) | / | -1.2 | -0.6 | 2.2 | -0.3
CCCCC1CCC(C(=O)N(CC(C)C)c2c(N)n(Cc3ccccc3)c(=O)[nH]c2=O)CC1 (centres undefined) | / | 84.6* | 0.7 | 7.6 | 29.0*
COc1ccc(C2CC(c3ccccc3)=NN2C(=O)COC(=O)c2cccc(S(=O)(=O)N(C)C)c2)cc1 (centres undefined) | 7.8 | 6.5 | 0.6 | 20.1 | -0.1
CCc1ccc(OCCCCN(C)Cc2ccccc2)cc1 | -34.5 | / | -0.7 | 55.0* | 0.5
Brc1ccc2ncnc(NCc3ccccc3)c2c1 | -7.8 | 55.7 | 3.0 | -1.2 | 0.3
CN(C(=S)NC(=O)c1ccccc1Br)C1CCCCC1 | 27.9 | -0.4 | 0.6 | -21.0 | 0.0
O=C(c1ccc(-c2ccc(Cl)cc2)o1)N1CCN(c2ccc([N+](=O)[O-])cc2Cl)CC1 | 7.6 | 113.3* | 0.5 | 46.1 | 0.2
CCCc1cc(=O)n2[nH]cc(-c3ccc(Cl)cc3)c2n1 | -22.5 | 79.9* | 0.8 | -61.6 | 0.0
Cc1cc(C)c(C)c(S(=O)(=O)NCc2ccncc2)c1C | -14.3 | 45.7 | -0.3 | -21.4 | 0.0
CCOC(=O)C1CCN(C(=O)C2CCCN(c3ncnc4c3nc3n4CCCCC3)C2)CC1 (centres undefined) | -3.6 | 0.0 | 400.3* | 0.4 | -1.1
O=C(C1=C[C@@H](C2CCCCC2)C[C@@H](OCc2ccc(CO)cc2)O1)N1CCN(Cc2ccc3c(c2)OCO3)CC1 | 11.4 | 24.4 | -2.5 | 42.4 | -0.5
COc1ccc(CNC(=S)N/N=C/c2ccc(O)c(OC)c2)cc1 | -19.2 | 1.0 | 20.5* | -4.0 | 0.3
O=C(Nc1nc(-c2cc3ccccc3o2)cs1)c1ccc(S(=O)(=O)N2CCCC2)cc1 | -25.8 | 72.2 | 0.4 | 65.5* | -0.2
CCC1CCc2sc(C(=O)NCC3CCCO3)cc2C1 (centres undefined) | / | -4.5 | / | / | -1.8
COCc1ccc(CN2CCCC(CCC(=O)NCc3ccc(C)o3)C2)o1 (centres undefined) | 0.2 | -4.8 | -0.2 | 36.5 | 0.0
Cc1ccc(C(=O)OCC(=O)N2CCOCC2)cc1 | -39.3 | 0.1 | 1.7 | 3.3 | 0.0
COC(=O)c1ccccc1NC1=C/C(=N\S(=O)(=O)c2cccs2)c2ccccc2C1=O | 13.8 | 96.1* | 0.1 | 46.9 | -6.8
O=C(NCC1CCCN(C(=O)c2cccc(C(F)(F)F)c2)C1)c1ccc(F)cc1 (centres undefined) | -5.0 | -2.5 | 1.1 | 5.2 | 0.2
COc1ccc(-c2nc(C#N)c(N3CCN(C(=O)c4ccco4)CC3)o2)cc1OC | -19.4 | / | 11.1* | 2.0 | 0.8
SMILES | KLF5 inhibitor | Beta cell apopt | HIF act | T cruzi inh | Bfl-1 A1 inh
CCOc1ccc(NC(=O)c2c(NC(=O)CNCCN3CCOCC3)sc3c2CCC3)cc1 | -10.4 | / | -0.5 | 61.0* | -0.7
Cn1c(C(=O)OC(C(=O)NC2CCCC2)c2ccncc2)cc2sccc21 (centres undefined) | -9.6 | -2.6 | 0.0 | 20.2 | 0.4
COc1ccc2nc(NC(=S)N(C)C)sc2c1 | -139.7 | 17.2 | 1.0 | 60.0* | 0.9
COc1cc(CC(=O)OCC(=O)N2CCCCC2C)cc(OC)c1OC (centres undefined) | 5.5 | -7.7 | 0.2 | -28.7 | 0.5
CCCn1nc(C(=O)Nc2ccc3c(c2)OCCO3)c2ccccc2c1=O | / | 5.8 | / | / | -0.8
COc1ccc(CC(=O)Nc2ccc(-c3nnc(-c4ccccc4)o3)cc2)cc1OC | -20.8 | / | 0.0 | 14.2 | /
Cc1ccc(C)c(S(=O)(=O)N2CCN(C(=O)C3CCN(c4ncnc5sc(C)c(C)c45)CC3)CC2)c1 | / | 50.8 | -0.3 | 43.4 | 0.0
O=C(NCc1cccnc1)c1ccc(Cn2c(=S)[nH]c3ccc(Br)cc3c2=O)cc1 | 6.7 | 97.5* | 0.1 | 11.9 | -0.7
CCn1cc(C(=O)N[C@H](C(=O)NCCN2CCOCC2)C(C)C)c(=O)c2cc3c(cc21)OCO3 | -32.7 | 4.6 | 0.0 | 0.8 | 0.0
CC(=O)n1cc([C@H]2C=C(C(=O)N3CCN(Cc4ccccc4)CC3)O[C@@H](OCc3ccc(CO)cc3)C2)c2ccccc21 | -6.3 | 17.7 | -0.7 | 68.4* | 0.2
O=C(N/N=C/c1ccc(Br)s1)c1ccncc1 | -37.1 | -1.7 | 0.3 | -0.9 | -0.9
Cc1ccccc1NC(=O)CCC(=O)N/N=C/c1cccnc1 | -25.2 | -5.7 | 0.0 | -17.2 | -0.2
COc1ccccc1CCNC(=O)c1cc(-c2ccncc2)nc2ccc(Br)cc12 | 1.7 | / | -0.4 | 89.0* | /
CN1C=C/C(=C\c2cc[n+](C)c3ccccc23)c2ccccc21 | -6.0 | / | -2.1 | 55.9* | /
Cc1c(-c2nc(N)nc(Nc3ccc(F)cc3)n2)oc2ccccc12 | -123.6 | / | 3.4 | 62.1* | -0.5
CCCCOC(=O)n1c(=O)oc2cc(S(=O)(=O)N3CCCCC3)ccc21 | -20.7 | 18.7 | 55.1* | -13.0 | 0.3
CC1CN(C(=S)Nc2cccc(Cl)c2Cl)CC(C)O1 (centres undefined) | -20.5 | -4.0 | -0.4 | -17.9 | 1.9
CCN1CCCc2cc(CN(CCN3CCOCC3)C(=S)Nc3cccc(C)c3)ccc21 | -26.9 | -2.6 | -0.3 | 60.9* | -0.4
Cc1ccn2c(NC3CCCCC3)c(-c3cccc(-c4cccc(Cl)c4)c3)nc2c1 | / | -1.3 | -8.1 | 42.7 | 0.5
Cc1ccc(Nc2nnc(-c3ccccc3N)o2)cc1C | -166.1 | / | 12.8* | 16.1 | -1.1
Cc1ccc(OCC(=O)N2CCN(c3nnc(-c4ccccc4)c4ccccc34)CC2)cc1 | -1.2 | 4.8 | 0.2 | 69.6* | 0.0
Brc1ccc(OCc2ccccc2)c(CNCc2ccncc2)c1 | 10.3 | 1.5 | -0.5 | 56.2* | 0.0
O=S(=O)(NCCN1CCOCC1)c1cc(Cl)c(Cl)cc1Cl | -15.2 | / | -11.8 | 4.5 | 0.5
O=C(Nc1ccccc1N1CCCC1)c1ccc(Br)o1 | -15.9 | -4.0 | -0.3 | -22.9 | -0.5
CCOC(=O)c1cn2nc(-c3ccc(OC)cc3)cc2nc1C1CCN(C(=O)OC(C)(C)C)CC1 | -10.3 | -6.7 | -0.7 | 59.2* | -0.8
O=c1oc2cc([N+](=O)[O-])ccc2nc1/C=C(\O)c1cccc(Br)c1 | -18.8 | 7.0 | 16.1* | -18.7 | 2.0
COc1ccc(C2CC(=O)c3c(C)nc(N4CCN(Cc5ccccc5)CC4)nc3C2)cc1OC (centres undefined) | -2.0 | 9.1 | -0.2 | 54.8* | 0.4
